# Shown are actives, neighbours in structure and some others; about 2.4% of the full set was active somewhere.
# HTR5A inv ag: HTR5A inverse agonism, opioid heterodimer counter-screen | P47898 | HTR5A cell line, luminescence | inhibition, % at 9.3 µM | 0.083% of 340,000 active; in the data active means inhibition mostly above about 23%, no sharp cut-off; inactive means mostly below about 18%;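 further: 0% = cells with DMSO and 100% = no-cell wells with DMSO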
# Target sequence (P47898 whole entry, looked up): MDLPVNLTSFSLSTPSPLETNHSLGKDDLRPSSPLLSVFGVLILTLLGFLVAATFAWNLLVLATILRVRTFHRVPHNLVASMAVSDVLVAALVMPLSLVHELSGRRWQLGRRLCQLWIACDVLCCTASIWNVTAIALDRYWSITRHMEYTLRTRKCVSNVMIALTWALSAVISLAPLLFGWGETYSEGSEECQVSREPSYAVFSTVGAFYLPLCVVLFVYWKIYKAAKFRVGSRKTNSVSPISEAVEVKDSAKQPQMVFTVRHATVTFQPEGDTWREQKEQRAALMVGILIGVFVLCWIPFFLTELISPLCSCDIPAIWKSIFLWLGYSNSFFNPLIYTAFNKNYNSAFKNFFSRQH
# HTR5A ag: HTR5A agonism, opioid heterodimer counter-screen; HTR5A agonist assay, luminescence, cell-based; 0.61% of 340,000 active; activation, % at 9.3 µM; in the data active means activation mostly above about 9.5%, no sharp cut-off; inactive means mostly below about 7.6%;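 further: 0% = cells with vehicle only and 100% = reference agonist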
# MC4R antag cAMP: antagonists of human melanocortin 4 receptor (MC4R); 0.48% of 360,000 active; inhibition, % at 6.5 µM; MC4R-expressing cells, MTII-stimulated cAMP, LANCE TR-FRET; P32245;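 active means inhibition above its plate's cutoff, the mean of tested wells on that plate plus 3 SD, cut at about 29% in these data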;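 further: 0% = Melanotan II alone and 100% = Melanotan II plus saturating MCL0020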
# Target sequence (P32245 whole entry, looked up): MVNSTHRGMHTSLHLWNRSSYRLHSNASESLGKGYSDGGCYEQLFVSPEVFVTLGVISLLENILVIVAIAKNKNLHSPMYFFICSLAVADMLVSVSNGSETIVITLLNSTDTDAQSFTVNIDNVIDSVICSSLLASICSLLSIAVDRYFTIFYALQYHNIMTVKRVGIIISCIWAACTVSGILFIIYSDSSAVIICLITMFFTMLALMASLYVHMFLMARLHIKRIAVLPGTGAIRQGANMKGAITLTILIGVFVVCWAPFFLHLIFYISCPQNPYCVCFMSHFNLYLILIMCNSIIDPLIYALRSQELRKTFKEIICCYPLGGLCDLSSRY
#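 Assay system: human MC4R-expressing U2OS cells; reagent: Melanotan II stimulation of cells; dosing: 6.5 µM single dose; timing: compound 30 min, challenge 1 h, detection 1 h; signal: TR-FRET cAMP assay; replicates: one well per compound, no replicates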
# MC4R ag barr: agonists of human melanocortin 4 receptor (MC4R) beta-arrestin; P32245; activation, % at 8.9 µM; U2OS MC4R beta-arrestin complementation, luminescence; percent of melanotan II response, DMSO zero; 0.98% of 360,000 active;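 active means activation above a per-plate cutoff, the mean activation of sample wells on that plate plus 3 SD, cut at about 8% in these data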
# MOR-DOR inv ag: inverse agonists of human mu-delta opioid receptor heterodimerization; inhibition, % at 9.3 µM; 0.21% of 340,000 active; cell-based MOR-DOR heterodimer luminescence, inverse agonism; AID 504357; P35372+P41143; in the data active means inhibition above about 22%, passing the limit was not always enough;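 further: 0% = cells with DMSO and 100% = wells without cells with DMSO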
# OPRM1-OPRD1 ag: agonists of human mu-delta opioid receptor heterodimerization; P35372+P41143; cells, OPRM1-OPRD1 heterodimerization, luminescence; activation, % at 9.3 µM; 0.3% of 340,000 active; AID 504326; in the data active means activation above about 18%;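 further: 0% = vehicle-treated cells and 100% = reference agonist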
# cAMP nonselect: counter-screen for MC4R antagonists: nonselective cAMP signaling inhibitors | parental U2OS, forskolin cAMP, LANCE TR-FRET | AID 602193 | 26% of 1,600 active | inhibition, % at 6.5 µM | shares compounds with MC4R antag cAMP;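 active means mean inhibition over triplicates above the low-control well mean plus 3 SD, set per campaign, cut at about 13% in these data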;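 further: signal is single emission at 671 nm which falls as cellular cAMP rises; 0% = forskolin-stimulated wells and 100% = buffer without forskolin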
# MC4R antag conf: human MC4R cAMP antagonism confirmation. shares compounds with MC4R antag cAMP. MC4R-expressing cells, MTII-stimulated cAMP, TR-FRET. inhibition, % at 6.5 µM. 27% of 1,600 active; in the data active means inhibition above about 29%;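 further: 0% = agonist stimulated wells alone and 100% = agonist stimulated wells plus saturating reference antagonist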
# * hit, by the source's call; · = not tested or not shown.
SMILES,HTR5A inv ag,HTR5A ag,MC4R antag cAMP,MC4R ag barr,MOR-DOR inv ag,OPRM1-OPRD1 ag,cAMP nonselect,MC4R antag conf
CC(C)CC1C(=O)N(Cc2cn(CCC3OCCCO3)nn2)CCS(=O)(=O)N1Cc1ccc(-c2ccc(Cl)nc2)cc1 (stereo unspecified),·,·,6.5,-0.1,·,·,·,·
COc1ccc(COc2cc(-c3cccc(OC)c3)nc3ccc(NC(=O)c4ccc(OC)cc4)cc23)cc1,-33.7,12.5,-3.3,-1.5,-43.1,7.4,·,·
O=S(=O)(Nc1cccc(Cl)c1)c1ccc(-n2cccn2)cc1,-27.1,9.7,-0.6,3.0,-7.2,1.4,·,·
O=C1c2ccccc2C(=O)N1SC1CCCCC1,-14.4,5.2,29.2*,3.5,-13.3,2.4,8.3,24.7
CN(C(=O)c1cncc(Br)c1)C1C2CC3CC(C2)CC1C3 (stereo unspecified),-1.8,0.7,3.8,-0.2,9.9,-1.9,·,·
COc1ccc(-c2cnc3nc[nH]c(=O)c3n2)cc1,9.7,-0.8,29.0*,1.5,0.1,0.0,-1.7,-1.7
O=C(COC(=O)CNC(=O)c1ccc2c(c1)OCO2)Nc1ncc(Cl)cc1Cl,-22.3,8.0,29.5*,-2.4,4.4,-0.9,14.1*,23.5
COc1cc(Cl)ccc1OCc1cc(C(=O)N2CCN(C3CCCCC3)CC2)no1,·,·,12.8,2.6,·,·,·,·
O=C(Nc1ccccc1)c1nc[nH]c1C(=O)Nc1ccccc1F,·,·,12.2,2.8,·,·,·,·
Cc1ccc(C)c(Cn2c(C)nc3c(sc(=S)n3-c3ccccc3)c2=O)c1,0.7,-0.3,30.8*,-0.9,3.8,-0.8,2.2,-5.3
CSCc1ccc(C(=O)NC(C)c2cnn(-c3ccccn3)c2C)o1 (stereo unspecified),-9.4,3.9,-1.6,-3.0,14.8,-2.9,·,·
Cc1ccccc1NC(=O)CCN1CCc2ccccc2C1,3.2,-1.2,11.6,-1.8,14.1,-3.0,·,·
COc1ccc(CNC(=O)COC(=O)[C@H](Cc2c[nH]c3ccccc23)NC(=O)c2cccs2)cc1,4.7,1.6,42.7*,-2.8,-32.2,6.0,22.4*,13.9
CCOC(=O)c1c(NC(=O)COC(=O)CCNS(=O)(=O)c2ccccc2)sc(C(=O)NC)c1C,19.0,2.5,31.2*,0.1,1.7,-0.4,4.7,4.9
CC(=O)Nc1ccc(S(=O)(=O)N(C)CC(=O)OCC(=O)NC(C)C23CC4CC(CC(C4)C2)C3)cc1 (stereo unspecified),11.4,-3.1,30.1*,-2.1,-2.9,0.6,7.7,17.5
Cn1cnc([N+](=O)[O-])c1S(=O)(=O)Nc1ccccc1,-1.3,0.3,-0.8,-0.7,17.0,-3.2,·,·
CC(C)c1ccc(NC(=O)CSc2nc3ccsc3c(=O)n2CCC(=O)O)cc1,-8.7,0.1,35.1*,0.7,-3.1,0.6,2.4,3.6
CCCCNC(=O)CN1C(=O)CSc2ccc(S(=O)(=O)N3CCOCC3)cc21,·,·,55.0*,-0.3,·,·,-1.8,-14.6
CCSC1=C(C#N)C(CC(C)C)C2=C(CCCC2=O)N1 (stereo unspecified),·,·,34.1*,-2.1,·,·,0.5,14.4
C=CCn1c(=S)[nH]c2scc(-c3cccs3)c2c1=O,4.8,-1.7,51.1*,-1.6,7.8,-1.5,17.0*,27.8
Cc1nnsc1C(=O)NNc1ccc(C(C)C)cc1,-49.8,2.6,5.3,-0.5,13.7,-2.8,·,·
CCOc1ccc(NC(=O)CCN2C(=O)c3cccc([N+](=O)[O-])c3C2=O)cc1,-14.9,-3.6,32.9*,0.8,-5.0,1.0,10.4,17.6
CC(C)(C)c1cc(C(=O)NCCN2CCCC2)cc(C(C)(C)C)c1,19.9,2.8,15.3,0.9,-2.2,0.3,·,·
Cc1cc2nc[nH]c2cc1[N+](=O)[O-],3.8,-1.4,28.7*,-0.2,-7.5,1.0,5.1,2.0
COc1ccc(NC(=O)CN2C(=O)C(C)SC(C)C2=O)cc1 (stereo unspecified),17.3,-1.6,31.3*,-3.3,5.4,-0.8,2.6,0.9
SMILES,HTR5A inv ag,HTR5A ag,MC4R antag cAMP,MC4R ag barr,MOR-DOR inv ag,OPRM1-OPRD1 ag,cAMP nonselect,MC4R antag conf
COc1c(C)cccc1C(=O)NCc1ccc2c(c1)OCO2,3.5,-0.9,13.2,-0.6,-0.3,0.1,·,·
COc1cc(OC)c(OC)cc1CNC(=O)CCN1C(=O)c2cccc([N+](=O)[O-])c2C1=O,-7.5,-3.7,31.6*,0.1,-3.6,0.7,5.0,12.8
O=C(Cn1ncc(Cl)c(Cl)c1=O)Nc1ccc2c(c1)OCO2,20.3,-1.7,36.6*,-3.8,13.7,-3.5,28.3*,66.1*
O=C(NCC(c1cccs1)N1CCOCC1)c1cccnc1 (stereo unspecified),11.0,1.0,2.7,-2.0,-1.2,0.4,·,·
COc1ccc(CC(=O)N(C)Cc2ccc(Cl)cc2)cc1S(=O)(=O)N1CCOCC1,9.1,-3.0,-2.6,-3.0,-4.3,0.7,·,·
O=C(COC(=O)CCS(=O)(=O)c1ccccc1)Nc1ccc(N2CCCCC2)cc1,4.9,-2.0,23.5,0.6,-5.1,1.2,·,·
O=C(NCc1ccco1)c1cccc(C(F)(F)F)c1,6.4,-2.3,7.6,-1.7,11.7,-2.4,·,·
Cc1cccc(CN(C)C[C@H]2OCc3cnnn3CCCC(=O)N([C@H](C)CO)C[C@@H]2C)c1,·,·,1.3,0.7,·,·,·,·
COc1ccccc1NC(=O)NC1CCS(=O)(=O)C1 (stereo unspecified),-22.1,-0.8,33.7*,-1.2,3.4,-0.7,1.7,5.5
Cc1csc(CN(C)C(=O)CC2C(=O)NCCN2Cc2ccc(-c3ccccc3)cc2)n1 (stereo unspecified),-4.5,1.6,28.9*,1.4,-11.3,2.1,-1.7,3.5
O=C(NCc1ccccc1F)c1ccc(S(=O)(=O)N2CCCC2)cc1,·,·,13.5,0.7,·,·,·,·
COCCN=C1N[C@@H](c2cccc(C(F)(F)F)c2)C(C(=O)OC)=C(C)N1Cc1ccccc1,-6.5,5.6,-3.9,-0.5,5.0,-0.9,·,·
CCOC(=O)C1=C(C)N=C2SCCC(=O)N2C1c1ccc(C(=O)OC)cc1 (stereo unspecified),-12.3,-0.7,9.4,-1.2,8.2,-1.6,·,·
CC(C)N(c1ccccc1)c1ccc(NC(=O)COC(=O)CCN2C(=O)c3cccc([N+](=O)[O-])c3C2=O)cc1,28.8,2.3,35.9*,7.4,-10.6,2.4,13.0,21.3
Cc1ccc2c(c1)c1c3n2CCN(C(=O)CCl)C3CCC1 (stereo unspecified),-26.9,7.3,38.4*,0.7,0.3,-0.1,5.4,29.0*
CC(=O)c1ccc(-n2c(CCC(=O)O)ccc2-c2ccc(C)cc2)cc1,12.2,-3.4,30.2*,-0.8,10.1,-2.2,1.3,15.5
COc1ccc(C2Nc3ccccc3C(=O)N2Cc2ccco2)cc1CN1C(=O)c2ccccc2C1=O (stereo unspecified),-16.8,2.1,1.9,-0.8,1.3,-0.3,·,·

# Bioassay records from PubChem.
